Reference: article PMC12377326 (RSC Advances, 2025)
Where “and” joins values, the source holds several entries; their conditions need not be identical. Identical values can stand only once.

Assays:
hCA II = hCA II (Homo sapiens, UniProt P00918); assay: hCA II counterscreen; type: biochemical; conditions: for S II = (IC50 hCA II, nM)/(IC50 hCA IX, nM): selectivity for CA IX over CA II
Outline: (§1)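 Recombinant human enzymes, >95% pure: hCA I (Ala2–Phe261) for line 1 and hCA II (Ser2–Lys260) for line 2. Run under the same conditions as the hCA IX assay at 25 °C. IC50 is the mean ± SD, n = 3. Where solubility prevented a full titration, IC50 was extrapolated from the linear range of the curve. Selectivity index = IC50 (hCA I or hCA II, nM)/IC50 (hCA IX, nM).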

hCA I = hCA I (Homo sapiens, UniProt P00915); assay: hCA I counterscreen; type: biochemical; conditions: for S I = (IC50 hCA I, nM)/(IC50 hCA IX, nM): selectivity for CA IX over CA I
Outline: as §1

hCA IX [1] = target: T1, hCA IX (Homo sapiens, UniProt Q16790); assay: Steady-state CO2-hydrase enzyme kinetics; type: biochemical; conditions: Lineweaver–Burk and Michaelis–Menten plots; unchanged Km, reduced Vmax
hCA IX [2] = target: T1, hCA IX; assay: biochemical; conditions: stopped-flow CO2-hydrase assay

Chain of hCA I (P00915 2-261): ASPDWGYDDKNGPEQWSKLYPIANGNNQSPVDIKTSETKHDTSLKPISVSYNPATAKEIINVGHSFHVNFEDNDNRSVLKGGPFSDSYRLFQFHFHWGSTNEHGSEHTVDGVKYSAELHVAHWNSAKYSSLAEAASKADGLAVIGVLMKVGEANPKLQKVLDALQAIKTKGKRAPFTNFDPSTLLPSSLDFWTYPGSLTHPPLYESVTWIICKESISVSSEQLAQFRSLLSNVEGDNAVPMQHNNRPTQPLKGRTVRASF

IC50 (hCA II)	S II = (IC50 hCA II, nM)/(IC50 hCA IX, nM) (hCA II)	IC50 (hCA I)	S I = (IC50 hCA I, nM)/(IC50 hCA IX, nM) (hCA I)	mode of inhibition (hCA IX [1])	S II = (IC50 hCA II, nM)/(IC50 hCA IX, nM) (hCA II; listed as palustric)	S I = (IC50 hCA I, nM)/(IC50 hCA IX, nM) (hCA I; listed as palustric)	S II = (IC50 hCA II, nM)/(IC50 hCA IX, nM) (hCA II; listed as pimaric)	IC50 (hCA IX [2]; IC50 CA IX (printed in μM), mean ± SD)	IC50 (hCA IX [2]; IC50 hCA IX, pH 7.4, 25 °C, mean ± SD (n = 3))	S I = (IC50 hCA I, nM)/(IC50 hCA IX, nM) (hCA I; listed as pimaric)	SMILES
0.68 ± 0.05 µM	4.6	1.5 ± 0.12 µM	10 and 10.2	non-competitive							CC(C)C1=CC[C@H]2C(=C1)CC[C@@H]1[C@]2(C)CCC[C@@]1(C)C(=O)O [Levopimaric acid, levopimaric acid]
1.45 ± 0.12 µM	5.0	2.25 ± 0.2 µM	7.8	non-competitive	≈ 5	≈ 8					CC(C)C1=CC2=C(CC1)[C@@]1(C)CCC[C@@](C)(C(=O)O)[C@@H]1CC2 [Palustric acid, palustric acid]
1.62 ± 0.13 µM	4.8	2.7 ± 0.25 µM	7.9	non-competitive			≈ 5	0.341 ± 0.0064 µM	0.341 ± 0.00637 µM	≈ 8	C=C[C@@]1(C)C=C2CC[C@@H]3[C@](C)(CCC[C@@]3(C)C(=O)O)[C@H]2CC1 [Pimaric acid, pimaric acid]
